Source: PubChem BioAssay
Only some compounds are listed: those with a hit (about 3% of all), similar ones and a draw of the others.
UCH37 DUB inh = inhibitors of human deubiquitinating enzyme UCH37. Q9Y5K5. purified proteasome/UCH37, Ub-AMC cleavage fluorescence. inhibition, % (no concentration beside the values). actives 0.33% (n = 330,000). AID 588478;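 active = mean inhibition over replicate wells above about 20%, limit read from the data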;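 also: 0% = compound-free wells with enzyme and 100% = wells lacking proteasome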
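Signal – fluorescence, ex 355 nm, em 460 nm · System – Proteasome-bound UCH37 · Input – 0.15 nM proteasome as dispensed · Timing – 30 min preincubation with enzyme, 25 min cleavage at room temperature · Read-out basis – percent inhibition of cleavage signal versus uninhibited and no-proteasome wells · Medium – Tris-HCl pH 7.4 with ATP-MgCl2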
MEKK3 PB1 HTS = modulators (inhibitors or enhancers) of MEK5 binding to human MEKK3 PB1 domain; Q99759; bead-based flow cytometry, Alexa488-MEK5 binding to MEKK3; actives lie on both sides; 0 = blocked by unlabeled MEK5, 100 = vehicle; binding response (% of control), % at 10 µM; actives 1.4% (n = 290,000);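 active = binding response more than 3 SD above or below the average of its plate-row segment, actives on both sides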;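 also: Alexa488 bead fluorescence after subtracting the streptavidin-only scavenger bead signal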
Target sequence (Q99759 whole entry, looked up, the tested form may be a part): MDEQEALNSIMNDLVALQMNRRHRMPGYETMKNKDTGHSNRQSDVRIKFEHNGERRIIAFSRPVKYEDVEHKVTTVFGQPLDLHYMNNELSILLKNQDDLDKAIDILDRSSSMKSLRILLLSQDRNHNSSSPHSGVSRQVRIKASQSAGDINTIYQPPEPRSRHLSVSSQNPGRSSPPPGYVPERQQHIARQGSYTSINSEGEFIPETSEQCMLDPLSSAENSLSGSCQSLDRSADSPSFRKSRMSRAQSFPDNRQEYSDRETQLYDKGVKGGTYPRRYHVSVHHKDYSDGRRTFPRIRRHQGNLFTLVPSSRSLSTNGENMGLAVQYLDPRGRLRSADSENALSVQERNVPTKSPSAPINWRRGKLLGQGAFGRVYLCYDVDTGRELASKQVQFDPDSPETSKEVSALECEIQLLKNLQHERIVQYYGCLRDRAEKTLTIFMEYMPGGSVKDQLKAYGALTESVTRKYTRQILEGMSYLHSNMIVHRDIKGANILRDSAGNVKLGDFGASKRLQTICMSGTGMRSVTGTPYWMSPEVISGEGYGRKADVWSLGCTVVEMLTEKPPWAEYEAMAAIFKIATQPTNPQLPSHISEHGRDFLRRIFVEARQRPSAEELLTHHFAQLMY
Apaf-1 inh = blocks human Apaf-1 apoptosome activity; actives 0.71% (n = 330,000); reconstituted apoptosome caspase-3 activity, DEVD-Rh110 fluorescence; inhibition, % at 20 µM; active = inhibition of at least 40% at 20 µM;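 also: plate controls were DMSO wells for no effect and DEVD-CHO caspase inhibitor wells for full effect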
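Assay system – apoptosome proteins · Medium – Hepes buffer, pH 7.5 · Also added – cytochrome c with DEVD-Rh110 · Timing – 30 min compound preincubation, 50 min activation, room temperature · Detection – Rh110 fluorescence, excitation 480 nm, emission 540 nm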
MEKK2mut PB1 HTS = signal of MEK5 binding to mutant human MEKK2 PB1 domain; actives 0.35% (n = 290,000); percent response, % at 10 µM; bead flow cytometry, Alexa488-MEK5 binding to MEKK2 mutant; in the data active = percent response above about 24%, passing the limit was not always enough
UBC13 polyUb = blocks human UBC13 polyubiquitin chain formation; actives 0.47% (n = 330,000); inhibition, % at 20 µM; TR-FRET; P61088; in the data active = inhibition above about 45%, passing the limit was not always enough
MEKK2 WT-MEK5 = raises or lowers MEK5 binding to wildtype human MEKK2 PB1 domain; AID 1531; bead flow cytometry, Alexa488-MEK5 binding to MEKK2 WT; actives lie on both sides; binding response (% of control), % at 10 µM; actives 1.1% (n = 290,000); in the data active = binding response below about 67% or above about 130%
Apaf-1 inh conf2 = Apaf-1 inhibition, single-dose confirmed. shares compounds with Apaf-1 inh. AID 504614. reconstituted apoptosome, caspase-3 DEVD-Rh110 fluorescence. inhibition, % at 20 µM. actives 25% (n = 1,800);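 active = mean inhibition of at least 40% at 20 µM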;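 also: plate controls were DMSO wells for no effect and DEVD-CHO caspase inhibitor control wells for full effect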
Rh110 quench = counter-screen for Apaf-1 inhibitors: fluorescence interference | shares compounds with Apaf-1 inh | Rh110 fluorescence interference, quenched caspase reaction | activation (fluorescence interference), % at 20 µM | 1,800 tested, under 10 active | AID 504615;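 active = signal rise of 40% or more at 20 µM, treated as a fluorescence artifact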
Fluor interf inh = counter-screen for Apaf-1 inhibitors: fluorescence interference, dose response; shares compounds with Apaf-1 inh; fluorescence interference counterscreen, Apaf-1 assay format; IC50, µM; 460 tested, under 10 active; call rule not given here
Active calls of the source: *.

Screening COc1ccc(C2=CCCCCC2)c(OC)c1OC returned UCH37 DUB inh 2.0.
For CC1=NN(c2ccc(S(=O)(=O)O)cc2C)C(=O)C1 the results were UCH37 DUB inh 10.1, MEKK3 PB1 HTS 88.0, Apaf-1 inh 50.5*, MEKK2mut PB1 HTS -10.0, UBC13 polyUb -6.2, MEKK2 WT-MEK5 82.0, Apaf-1 inh conf2 19.3 and Rh110 quench 14.1.
Screening COc1ccc(NC(=O)[C@@]2(CC(=O)O)CC(/C=C/c3ccccc3)=NO2)cc1 returned UCH37 DUB inh 1.1, MEKK3 PB1 HTS 110.0, Apaf-1 inh 12.2, MEKK2mut PB1 HTS 0.0, UBC13 polyUb -6.2 and MEKK2 WT-MEK5 106.0.
`CCCN1C(=O)/C(=C/c2cc(C)n(C)c2C)SC1=Nc1ccc(OC)cc1` gave UCH37 DUB inh 1.7, Apaf-1 inh 40.7*, UBC13 polyUb -14.4, Apaf-1 inh conf2 19.2 and Rh110 quench 8.7.
NS(=O)(=O)c1ccc2c(c1)C1C=CCC1C(C1CC=CCC1)N2 (stereo not given) was read as UCH37 DUB inh 5.7, MEKK3 PB1 HTS 100.0, Apaf-1 inh 46.7*, MEKK2mut PB1 HTS 1.0, UBC13 polyUb -5.9, MEKK2 WT-MEK5 101.0, Apaf-1 inh conf2 21.2 and Rh110 quench 0.3.
For COc1ccccc1C(=O)Nc1ccc(Oc2nnc(-c3ccc(C)cc3)c3ccccc23)cc1 the results were UCH37 DUB inh 4.5, MEKK3 PB1 HTS 99.0, Apaf-1 inh 40.1*, MEKK2mut PB1 HTS 7.0, UBC13 polyUb -17.9, MEKK2 WT-MEK5 90.0, Apaf-1 inh conf2 8.1 and Rh110 quench 6.5.
`CC1CCCN1CC#CC(O)(c1ccccc1)c1ccccc1` (stereo not given) gave UCH37 DUB inh 1.6, MEKK3 PB1 HTS 102.0, Apaf-1 inh 3.6, MEKK2mut PB1 HTS 0.0, UBC13 polyUb 1.3 and MEKK2 WT-MEK5 106.0.
CC(C)(C)c1ccc(C(=O)NNc2cc(N3CCCCC3)nc(N3CCCCC3)n2)cc1 was read as UCH37 DUB inh 1.5, MEKK3 PB1 HTS 102.0, Apaf-1 inh 73.4*, MEKK2mut PB1 HTS 0.0, UBC13 polyUb -15.9, MEKK2 WT-MEK5 95.0, Apaf-1 inh conf2 43.5*, Rh110 quench 0.2 and Fluor interf inh >100.
For CCOC(=O)c1cc(N)cc([N+](=O)[O-])c1 the results were UCH37 DUB inh -0.1, MEKK3 PB1 HTS 94.0, Apaf-1 inh -7.8, MEKK2mut PB1 HTS -2.0, UBC13 polyUb 2.4 and MEKK2 WT-MEK5 96.0.
Screening COc1cccc(/C=N/NC(=O)NC23CC4CC(CC(C4)C2)C3)c1O returned Apaf-1 inh 40.1*, UBC13 polyUb -5.4, Apaf-1 inh conf2 14.8 and Rh110 quench 3.8.
`Cc1ccc(-c2nn3c(C)nnc3c3ccccc23)cc1S(=O)(=O)NCc1ccccc1` gave UCH37 DUB inh -6.3, MEKK3 PB1 HTS 100.0, Apaf-1 inh 47.7*, MEKK2mut PB1 HTS 0.0, UBC13 polyUb 6.9, MEKK2 WT-MEK5 103.0, Apaf-1 inh conf2 72.3*, Rh110 quench 7.2 and Fluor interf inh >100.
`CCCn1c(N=Cc2c[nH]c3ccccc23)nc2ccccc21` gave UCH37 DUB inh 4.4.
Screening Nc1cc(=O)[nH]c(SCC(=O)Nc2ccc(Oc3ccccc3)cc2)n1 returned UCH37 DUB inh 3.2, MEKK3 PB1 HTS 96.0, Apaf-1 inh 6.5, MEKK2mut PB1 HTS 1.0, UBC13 polyUb -4.4 and MEKK2 WT-MEK5 94.0.
For O=C(CCN1C(=O)/C(=C\c2ccccc2Cl)SC1=S)N1CCN(c2ccccc2)CC1 the results were UCH37 DUB inh 6.5, MEKK3 PB1 HTS 97.0, Apaf-1 inh 14.0, MEKK2mut PB1 HTS -4.0, UBC13 polyUb -16.6 and MEKK2 WT-MEK5 97.0.
`CC(C)NC(=O)N(C)C[C@H]1Oc2ccc(NC(=O)Nc3ccc4c(c3)OCO4)cc2C(=O)N([C@H](C)CO)C[C@@H]1C` gave UCH37 DUB inh 1.8, Apaf-1 inh 2.0 and UBC13 polyUb -12.3.
For CC(=O)N1CCOc2ccc(S(=O)(=O)N(C)c3ccc(C)cc3)cc21 the results were UCH37 DUB inh 3.1, MEKK3 PB1 HTS 101.0, Apaf-1 inh 40.5*, MEKK2mut PB1 HTS -2.0, UBC13 polyUb -4.4, MEKK2 WT-MEK5 103.0, Apaf-1 inh conf2 10.8 and Rh110 quench -0.1.
Screening Cn1cnc(C(=O)N2CCc3ccccc3C2)c1C(=O)N1CCc2ccccc2C1 returned UCH37 DUB inh 4.9, Apaf-1 inh 11.7 and UBC13 polyUb 4.6.
Screening COc1ccc(CN2CCNC(=O)C2CC(=O)NCCCn2cccn2)cc1C (stereo not given) returned UCH37 DUB inh -3.2, MEKK3 PB1 HTS 103.0, Apaf-1 inh -0.4, MEKK2mut PB1 HTS 7.0, UBC13 polyUb -12.2 and MEKK2 WT-MEK5 115.0.
Screening O=C1Nc2ccc(S(=O)(=O)NCc3ccco3)c3cccc1c23 returned UCH37 DUB inh -38.4, MEKK3 PB1 HTS 98.0, Apaf-1 inh 49.5*, MEKK2mut PB1 HTS -2.0, UBC13 polyUb -23.3, MEKK2 WT-MEK5 97.0, Apaf-1 inh conf2 22.0 and Rh110 quench 16.7.
`COc1ccc2nc3ccccc3nc2c1N` gave UCH37 DUB inh 10.4, MEKK3 PB1 HTS 101.0, Apaf-1 inh 92.3*, MEKK2mut PB1 HTS 6.0, UBC13 polyUb -371.3, MEKK2 WT-MEK5 100.0, Apaf-1 inh conf2 20.9 and Rh110 quench -1.9.
Cc1ccc(OCC(=O)Nc2ccc(N3CCCC3)cc2)cc1C was read as UCH37 DUB inh 1.8, MEKK3 PB1 HTS 99.0, Apaf-1 inh 29.8, MEKK2mut PB1 HTS 5.0, UBC13 polyUb 9.4 and MEKK2 WT-MEK5 106.0.
Screening O=C(C[C@@H]1C/C=C\CCCC(=O)OC[C@@H](c2ccccc2)NC1=O)NCCO returned UCH37 DUB inh 3.7, Apaf-1 inh -2.5 and UBC13 polyUb 10.8.
For O=C(NCCc1ccccc1)c1ccccc1SCC(=O)N1CCCC1 the results were UCH37 DUB inh 2.8, MEKK3 PB1 HTS 103.0, Apaf-1 inh 60.3*, MEKK2mut PB1 HTS 8.0, UBC13 polyUb 31.1, MEKK2 WT-MEK5 117.0, Apaf-1 inh conf2 36.0 and Rh110 quench 2.1.
Screening CN(C)S(=O)(=O)c1cccc(C(=O)Nc2ccc(Cl)cn2)c1 returned UCH37 DUB inh 1.9, MEKK3 PB1 HTS 100.0, Apaf-1 inh -5.7, MEKK2mut PB1 HTS 3.0, UBC13 polyUb 1.8 and MEKK2 WT-MEK5 105.0.
For Cn1c(SCC(=O)n2c3c(c4ccccc42)CCCC3)nnc1-c1ccccc1 the results were UCH37 DUB inh 5.6, MEKK3 PB1 HTS 99.0, Apaf-1 inh 43.2*, MEKK2mut PB1 HTS -1.0, UBC13 polyUb -11.0, MEKK2 WT-MEK5 96.0, Apaf-1 inh conf2 34.7 and Rh110 quench -10.2.
